Key:
Hepatitis C virus = test: Antiviral activity against Hepatitis C virus genotype 1b infected in human HuH5.2 cells after 72 hrs by luciferase reporter gene assay; assay type: functional, cell-based, Hepacivirus hominis
Summary of the method: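 Huh 5-2 cells with genotype 1b I389luc-ubi-neo/NS3-3'/5.1 subgenomic replicon, seeded 6 500 cells/well in DMEM/10% FCS without Geneticin, overnight 37 °C. Compound (DMSO stock diluted in medium) in 1:5 four-step or 1:2 eight-step series, 72 h. Cells PBS-washed, lysed 5 min, luciferase luminescence read, converted to % untreated control; EC50 from dose-response curve, mean of ≥2 independent experiments.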

[1] = Cytotoxicity against human HuH5.2 cells assessed as reduction in metabolic activity after 72 hrs by MTS assay; assay type: toxicity, cell-based, Huh-5-2; conditions: for CC50 at 72 h: HuH5.2 cells
Summary of the method: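 Run in parallel with the replicon assay: Huh 5-2 replicon cells, 6 500 cells/well, compound series for 72 h at 37 °C, 5% CO2. Medium then replaced with 5% MTS in phenol red-free medium for 1.5 h. Absorbance at 498 nm expressed as % untreated cells; CC50 from dose-response curve as 50% reduction in metabolic activity, mean of ≥2 experiments.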

[2] = Selectivity index, ratio of CC50 for human HuH5.2 cells to EC50 for hepatitis C virus genotype 1b infected in human HuH5.2 cells; assay type: toxicity, cell-based; conditions: for selectivity ratio: HuH5.2 cells, read-out: Ratio CC50/EC50
Summary of the method: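 Ratio of CC50 (MTS metabolic read-out, 72 h) to EC50 (replicon luciferase read-out, 72 h), both measured in parallel on Huh 5-2 genotype 1b replicon cells.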

[3] = Inhibition of Hepatitis C virus genotype 1b (con1) full length C-terminal His-tagged NS3 helicase expressed in Escherichia coli Rosette(DE3) assessed as inhibition of 5'-Cy5/3'-IAbRQ-labeled DNA unwinding activity by molecular beacon assay; set-up: species or system Hepatitis C virus (isolate Con1)
Summary of the method: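 Molecular beacon unwinding assay: 25 mM MOPS pH 6.5, 1.25 mM MgCl2, 5% DMSO, 5 µg/ml BSA, 0.01% Tween20, 0.05 mM DTT, 5 nM fluorescent DNA substrate, 12.5 nM NS3h, 1 mM ATP.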

[4] = Hepatitis C virus, genotype 1b, Huh-5-2, 72 h

SMILES | EC50 (Hepatitis C virus; [4]) | EC90 (Hepatitis C virus; [4]) | IC50 [3] | EC50 (Hepatitis C virus) | CC50 at 72 h [1] | selectivity ratio [2] | CC50 ([1]; huh-5-2, 72 h, 72 h) | Ratio CC50/EC50 [2]
O=C(NNc1ncnc2sc3c(c12)CCCC3)c1cnccn1 | 1.29 µM | 3.75 µM | > 1000 µM | – | 10.6 µM | 8.21 | – | –
C/C(=N\Nc1ncnc2sc3c(c12)CCCC3)c1cc2ccccc2[nH]1 | 61.2 µM | > 277 µM | > 1000 µM | – | 26 µM | 0.42 | – | –
O=C(NNc1ncnc2sc3c(c12)CCCC3)c1cc2ccccc2[nH]1 | 20.8 µM | – | 224 µM | – | 74.5 µM | 3.6 | – | –
C/C(=N/Nc1ncnc2sccc12)c1ccccc1O | 4.69 µM | > 10.6 µM | > 1000 µM | – | 80.5 µM | 17.2 | – | –
C/C(=N\Nc1ncnc2sc3c(c12)CCCC3)c1nc2ccccc2[nH]1 | 2.42 µM | 7.06 µM | > 1000 µM | – | 37.3 µM | 15.4 | – | –
C/C(=N/Nc1ncnc2sc(C)c(C)c12)c1cc(O)ccc1O | 1.58 µM | 4.65 µM | > 1000 µM | – | > 305 µM | > 193 | – | –
O=C(NNc1ncnc2sccc12)c1ccccn1 | 0.314 µM | 0.671 µM | > 1000 µM | – | 138 µM | 445 | – | –
O=C(NNc1ncnc2sccc12)c1cnccn1 | 0.851 µM | 2.28 µM | > 1000 µM | – | 233 µM | 274 | – | –
O=C(NNc1ncnc2sc3c(c12)CCC3)c1nc2ccccc2[nH]1 | 0.594 µM | 1.11 µM | > 1000 µM | – | 7.46 µM | 11.6 | – | –
O=C(NNc1ncnc2sc3c(c12)CCCC3)c1ccc2ccccc2n1 | 16.5 µM | – | > 1000 µM | – | 40.4 µM | 2.4 | – | –
C/C(=N/Nc1ncnc2sc3c(c12)CCC3)c1ccccn1 | 1.18 µM | 1.44 µM | > 1000 µM | – | 14 µM | 11.9 | – | –
CCc1sc2ncnc(N/N=C(/C)c3cc(O)ccc3O)c2c1C | 0.803 µM | 1.62 µM | > 1000 µM | – | > 292 µM | > 364 | – | –
c1ccc2[nH]c(Nc3ncnc4sc5c(c34)CCCC5)nc2c1 | 55.4 µM | > 104 µM | > 1000 µM | – | 231 µM | 4.2 | – | –
O=C(NNc1ncnc2sc3c(c12)CCCC3)c1nc2ccccc2[nH]1 | 0.17 µM | 0.679 µM | > 1000 µM | – | 3.14 µM | 18.5 | – | –
O=C(NNc1ncnc2sc3c(c12)CCC3)c1ccccn1 | 0.745 µM | 1.94 µM | > 1000 µM | – | 6.61 µM | 8.9 | – | –
O=C(NNc1ncnc2sc3c(c12)CCCC3)c1ccccc1O | 0.273 µM | 0.567 µM | > 1000 µM | – | 63.6 µM | 233 | – | –
Cc1sc2ncnc(NNC(=O)c3cnccn3)c2c1C | 0.0386 µM | 0.319 µM | > 1000 µM | – | 1.67 µM | 43.3 | – | –
C/C(=N/Nc1ncnc2sc(Cl)c(C)c12)c1cnccn1 | 0.058 µM | 0.289 µM | > 1000 µM | – | 3.13 µM | 53.9 | – | –
C/C(=N\Nc1ncnc2sc3c(c12)CCCC3)c1ccc2ccccc2n1 | < 0.697 µM | – | > 1000 µM | – | 7.23 µM | > 10.4 | – | –
C/C(=N/Nc1ncnc2sccc12)c1cc(O)ccc1O | 2.79 µM | 4.55 µM | 229 µM | – | 226 µM | 81 | – | –
O=C(NNc1ncnc2sc3c(c12)CCCC3)c1ccccn1 | 1.47 µM | 0.819 µM | > 1000 µM | – | 7.75 µM | 5.27 | – | –
COc1ccc(-c2c3c(nc4sc5c(O)nc(C)nc5c24)CCC3)cc1 | 21 µM | – | – | – | 128 µM | 6.1 | – | –
CCOC(=O)c1cnc2c(ccc3ccccc32)c1Nc1ccc(C(=O)OC)cc1 | 10.9 µM | – | – | – | 56.2 µM | 5.2 | – | –
C/C(=N\Nc1ncnc2sc3c(c12)CCCC3)c1ccc[nH]1 | 5.26 µM | 12.8 µM | – | – | 19.5 µM | 3.7 | – | –
c1cnc2c(Nc3ncnc4sc5c(c34)CCCC5)cccc2c1 | 186 µM | > 100 µM | – | – | > 301 µM | > 1.6 | – | –

Now from value to compound, other results behind:

EC50 (Hepatitis C virus; [4]) | EC90 (Hepatitis C virus; [4]) | IC50 [3] | EC50 (Hepatitis C virus) | SMILES | CC50 at 72 h [1] | selectivity ratio [2] | CC50 ([1]; huh-5-2, 72 h, 72 h) | Ratio CC50/EC50 [2]
0.069 µM | 0.24 µM | > 1000 µM | – | C/C(=N\Nc1nc(C)nc2sc3c(c12)CCCC3)c1cnccn1 | > 3 µM | > 42.7 | – | –
0.502 µM | 0.945 µM | > 1000 µM | – | O=C(NNc1ncnc2sc3c(c12)CCCC3)c1cc(O)ccc1O | 99.9 µM | 199 | – | –
2.34 µM | 3.67 µM | > 1000 µM | – | O=C(NNc1ncnc2sc3c(c12)CCC3)c1cc(O)ccc1O | 198 µM | 84.6 | – | –
1.26 µM | 3.07 µM | > 1000 µM | – | Cc1nc(NNC(=O)c2ccccc2O)c2c3c(sc2n1)CCCC3 | 25 µM | 19.8 | – | –
0.681 µM | 2.14 µM | > 1000 µM | – | O=C(NNc1ncnc2sc3ccccc3c12)c1cc(O)ccc1O | 46.5 µM | 68.3 | – | –
0.355 µM | 2.85 µM | > 1000 µM | – | C/C(=N\Nc1ncnc2sc3c(c12)CCCC3)c1cnccn1 | 57.1 µM | 160 | – | –
32.4 µM | > 33.5 µM | > 1000 µM | – | c1ccc2c(Nc3ncnc4sc5c(c34)CCCC5)cccc2c1 | 281 µM | 8.7 | – | –
1.1 µM | 3.25 µM | > 1000 µM | – | C/C(=N\Nc1ncnc2sc3ccccc3c12)c1nc2ccccc2[nH]1 | 19.1 µM | 17.4 | – | –
0.088 µM | 0.286 µM | > 1000 µM | – | Cc1c(Cl)sc2ncnc(NNC(=O)c3ccccn3)c12 | > 9.38 µM | > 106 | – | –
1.72 µM | 4.07 µM | > 1000 µM | – | C/C(=N\Nc1ncnc2sc3c(c12)CCC3)c1ccccc1O | 141 µM | 82.9 | – | –
– | – | > 1000 µM | < 1 µM | C/C(=N\Nc1ncnc2sc3c(c12)CCCC3)c1cc(O)ccc1O (stereo in doubt; form 1) | – | – | > 141 µM | > 141
0.159 µM | – | 306 µM | – | Cc1c(Cl)sc2ncnc(NNC(=O)c3ccccc3O)c12 | > 8.96 µM | > 56.1 | – | –
1.1 µM | – | – | – | CCc1ccc(S(=O)(=O)Nc2cc3c(C(=O)OC)c(C)oc3c3ccccc23)cc1 | 4.7 µM | 4.3 | – | –
23 µM | – | – | – | C/C(=N\Nc1ncnc2sc3c(c12)CCCC3)c1cccs1 | 46 µM | 2 | – | –
0.802 µM | < 2.24 µM | > 1000 µM | – | C/C(=N/Nc1ncnc2sc3c(c12)CCC3)c1nc2ccccc2[nH]1 | 6.83 µM | 8.3 | – | –

Source: ChEMBL document CHEMBL3870302, “Computer-aided identification, synthesis and evaluation of substituted thienopyrimidines as novel inhibitors of HCV replication” (Eur J Med Chem, 2016)
